Values after ≈ are worked out from the molar mass of the structure shown.
Key:
[1] = tested on: Enterococcus faecium; assay: In vitro antibacterial activity against gram-positive Enterococcus faecium ATCC 8043; assay type: functional
Method in brief: (§1)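 Agar dilution MIC determination following the National Committee for Clinical Laboratory Standards recommendations.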

[2] = tested on: Escherichia coli; assay: In vitro antibacterial activity against gram negative Escherichia coli KNK 437; assay type: functional; method in brief: as §1
[3] = tested on: Pseudomonas aeruginosa; assay: In vitro antibacterial activity against gram negative P. aeruginosa DPHP 5263; assay type: functional; settings: Pseudomonas aeruginosa, DPHP 5263; read-out: MIC; method in brief: as §1
[4] = tested on: Burkholderia cepacia; assay: In vitro antibacterial activity against Pseudomonas cepacia 2961 a ciprofloxacin resistant strain; assay type: functional
Method in brief: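 MIC by agar dilution following National Committee for Clinical Laboratory Standards recommendations. P. cepacia 2961 is a ciprofloxacin-resistant strain; S. pyogenes 930 is erythromycin-resistant.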

[5] = tested on: Staphylococcus aureus; assay: In vitro antibacterial activity against gram-positive Staphylococcus aureus 1775; assay type: functional; method in brief: as §1
[6] = tested on: Staphylococcus aureus; assay: In vitro antibacterial activity against gram-positive Staphylococcus aureus NCTC 10649M; assay type: functional; settings: Staphylococcus aureus, NCTC 10649; read-out: MIC; method in brief: as §1
[7] = tested on: Burkholderia cepacia; assay: In vitro antibacterial activity against gram negative P. cepacia 2961
[8] = tested on: Pseudomonas aeruginosa; assay: In vivo efficacy against Pseudomonas aeruginosa 5007 in mouse protection test after subcutaneous administration; assay type: functional
Method in brief: (§2)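 Mouse protection model: mice infected intravenously with 100-fold LD50 of the organism. Compound given by subcutaneous injection or oral gavage at 1 and 5 h after infection, over a dose range. Deaths tracked for 7 days post-inoculation. ED50 is the dose giving 50% survival of treated mice over the trial.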

[9] = tested on: Staphylococcus aureus; assay: In vivo efficacy against Staphylococcus aureus NCTC 10649M in mouse protection test after p.o. administration.; assay type: functional; method in brief: as §2
[10] = tested on: Mus musculus; assay: In vivo efficacy against Staphylococcus aureus NCTC 10649M in mouse protection test after sub cutaneous administration; assay type: functional; method in brief: as §2
[11] = tested on: Streptococcus pneumoniae; assay: In vivo efficacy against Streptococcus pneumoniae ATCC 6303 in mouse protection test after s.c. administration.; assay type: functional; method in brief: as §2
[12] = tested on: Mus musculus; assay: In vivo efficacy against Streptococcus pneumoniae ATCC 6303 in mouse protection test […].; assay type: functional; method in brief: as §2
[13] = tested on: Escherichia coli; assay: In vivo efficacy against Escherichia coli JUHL in mouse protection test after p.o. administration.; assay type: functional; method in brief: as §2
[14] = tested on: Escherichia coli; assay: In vivo efficacy against Escherichia coli JUHL in mouse protection test after subcutaneous administration; assay type: functional; method in brief: as §2
[15] = tested on: Pseudomonas aeruginosa; assay: In vivo efficacy against Pseudomonas aeruginosa 5007 in mouse protection test after administration by oral gavage; assay type: functional; method in brief: as §2
[16] = tested on: Staphylococcus aureus; assay: In vivo efficacy against Staphylococcus aureus NCTC 10649M in mouse; assay type: functional; settings: Staphylococcus aureus; read-out: ED50; method in brief: as §2
[17] = tested on: Mus musculus; assay: IIn vivo efficacy against Escherichia coli JUHL in mouse protection test after by oral gavage; assay type: functional; method in brief: as §2
[18] = tested on: Pseudomonas aeruginosa; assay: In vitro antibacterial activity against Gram-negative Pseudomonas aeruginosa 5007; assay type: functional; settings: Pseudomonas aeruginosa; read-out: MIC; method in brief: as §1
[19] = tested on: Burkholderia cepacia; assay: In vitro antibacterial activity against gram negative Pseudomonas cepacia 2961; assay type: functional; method in brief: as §1
[20] = tested on: Streptococcus pyogenes; assay: In vitro antibacterial activity against gram positive Streptococcus pyogenes 930; assay type: functional; settings: Streptococcus pyogenes; read-out: MIC; method in brief: as §1
[21] = tested on: Mus musculus; assay: In vivo efficacy against Staphylococcus aureus NCTC 10649M in mouse protection test after administration by subcutaneous administration; assay type: functional; settings: sc; method in brief: as §2
[22] = tested on: Staphylococcus aureus; assay: In vitro antibacterial activity against gram-positive Staphylococcus aureus NCTC 10649M
[23] = tested on: Mus musculus; assay: In vivo efficacy against Staphylococcus aureus NCTC 10649M in mouse protection test after subcutaneous administration.; assay type: functional; settings: sc; method in brief: as §2
[24] = tested on: Mus musculus; assay: InIn vivo efficacy against Escherichia coli JUHL in mouse protection test after administration by oral gavage; assay type: functional; method in brief: as §2
[25] = tested on: Mus musculus; assay: IIn vivo efficacy against Streptococcus pneumoniae ATCC 6303 in mouse protection test after administration by oral gavage; assay type: functional; method in brief: as §2
[26] = tested on: Mus musculus; assay: In vivo efficacy against Pseudomonas aeruginosa 5007 in mouse protection test […]; assay type: functional; method in brief: as §2
[27] = tested on: Mus musculus; assay: In vivo efficacy against Streptococcus pneumoniae ATCC 6303 after subcutaneous administration; assay type: functional; settings: sc; method in brief: as §2
[28] = tested on: Mus musculus; assay: In vivo efficacy against Streptococcus pneumoniae ATCC 6303 after administration by oral gavage; assay type: functional; method in brief: as §2
[29] = tested on: Mus musculus; assay: IIn vivo efficacy against Escherichia coli JUHL in mouse protection test after administration by oral gavage.; assay type: functional; method in brief: as §2
[30] = Enterococcus faecium, ATCC 8043, read-out: MIC
[31] = Escherichia coli, read-out: MIC
[32] = Staphylococcus aureus, read-out: MIC
[33] = Pseudomonas aeruginosa, sc, read-out: ED50
[34] = Pseudomonas aeruginosa, po, read-out: ED50
[35] = Escherichia coli, sc, read-out: ED50
[36] = Burkholderia cepacia, read-out: MIC
[37] = Staphylococcus aureus, po, read-out: ED50

Cc1c(N2CCC3(CCCC3N)C2)c(F)cn2c(=O)c(C(=O)O)cc(C3CC3)c12 (centres undefined) showed an MIC [1, 30] of 0.1 µg/mL (≈ 0.25 µM), an MIC [2, 31] of 0.2 µg/mL (≈ 0.501 µM) and an MIC [3] of 6.2 µg/mL (≈ 15.5 µM). It also gave an MIC [4] of 3.1 µg/mL (≈ 7.76 µM), an MIC [5, 32] of 0.78 µg/mL (≈ 1.95 µM) and an MIC [6] of 0.05 µg/mL (≈ 0.125 µM). The MIC [7] was 0.78 µg/mL (≈ 1.95 µM).

Cc1c(N2CC[C@H](C)C(N)C2)c(F)cn2c(=O)c(C(=O)O)cc(C3CC3)c12 (single isomer, unassigned) showed an ED50 [8, 33] of over 32 mg/kg, an ED50 [9] of 6.3 mg/kg and an ED50 [10] of 1.2 mg/kg. It also gave an ED50 [11] of 8 mg/kg, an ED50 [12] of 5.2 mg/kg and an ED50 [13] of 12.5 mg/kg. The ED50 [14] was 2 mg/kg and the ED50 [15, 34] was over 50 mg/kg.

CN[C@@H]1CN(c2c(F)cn3c(=O)c(C(=O)O)cc(C4CC4)c3c2C)C[C@@H]1C gave an MIC [1, 30] of 0.1 µg/mL (≈ 0.268 µM), an MIC [2, 31] of 0.1 µg/mL (≈ 0.268 µM) and an ED50 [16] of 1.3 mg/kg. For the same compound, the ED50 [14, 35] was 0.5 mg/kg, the ED50 [17] was 2.7 mg/kg and the MIC [18] was 0.39 µg/mL (≈ 1.04 µM). For the same compound, the MIC [3] was 6.1 µg/mL (≈ 16.3 µM), the MIC [19, 36] was 1.56 µg/mL (≈ 4.18 µM) and the MIC [5, 32] was 0.39 µg/mL (≈ 1.04 µM). The MIC [6] was 0.02 µg/mL (≈ 0.0536 µM) and the MIC [20] was 0.1 µg/mL (≈ 0.268 µM).

For Cc1c(N2C[C@@H]3CCN[C@@H]3C2)c(F)cn2c(=O)c(C(=O)O)cc(C3CC3)c12 (stereo in doubt), the MIC [1] was 0.1 µg/mL (≈ 0.269 µM), the MIC [2] was 0.1 µg/mL (≈ 0.269 µM) and the ED50 [8] was 5 mg/kg. The ED50 [9, 37] was 1.5 mg/kg, the ED50 [21] was 0.6 mg/kg and the ED50 ([13]; Escherichia coli, po, read-out: ED50) was 1.1 mg/kg. It also gave an ED50 [14] of 0.5 mg/kg, an ED50 [15] of 17.9 mg/kg and an MIC [19] of 0.78 µg/mL (≈ 2.1 µM). The MIC [5] was 3.1 µg/mL (≈ 8.35 µM) and the MIC [22] was 0.05 µg/mL (≈ 0.135 µM).

Cc1c(N2C[C@H]3CCN[C@H]3C2)c(F)cn2c(=O)c(C(=O)O)cc(C3CC3)c12 gave an MIC [1, 30] of 0.2 µg/mL (≈ 0.538 µM), an MIC [2, 31] of 0.39 µg/mL (≈ 1.05 µM) and an ED50 [8, 33] of 18 mg/kg. It also gave an ED50 [9, 37] of 5 mg/kg, an ED50 [23] of 1.5 mg/kg and an ED50 ([11]; Streptococcus pneumoniae, sc, read-out: ED50) of 2.3 mg/kg. It also gave an ED50 [24] of 10 mg/kg, an ED50 [14, 35] of 0.8 mg/kg and an ED50 [15, 34] of over 50 mg/kg. It also gave an ED50 [25] of 11.2 mg/kg, an MIC [3] of 0.62 µg/mL (≈ 1.67 µM) and an MIC [19, 36] of 0.78 µg/mL (≈ 2.1 µM). It also gave an MIC [5, 32] of 6.2 µg/mL (≈ 16.7 µM) and an MIC [6] of 0.1 µg/mL (≈ 0.269 µM).

Work on Cc1c(N2CC[C@H](N)C2)c(F)cn2c(=O)c(C(=O)O)cc(C3CC3)c12 (stereo in doubt; 3i) [ABT-719] yielded an MIC [1, 30] of 0.02 µg/mL (≈ 0.0579 µM), an MIC [2, 31] of 0.02 µg/mL (≈ 0.0579 µM) and an ED50 [8, 33] of 0.5 mg/kg. It also gave an ED50 [26] of 2.9 mg/kg, an ED50 [9, 37] of 3 mg/kg and an ED50 [16] of 0.8 mg/kg. For the same compound, the ED50 [27] was 2.6 mg/kg, the ED50 [14, 35] was 0.3 mg/kg and the MIC [19, 36] was 0.39 µg/mL (≈ 1.13 µM). It also gave an MIC [5, 32] of 0.78 µg/mL (≈ 2.26 µM), an MIC [6] of 0.02 µg/mL (≈ 0.0579 µM) and an ED50 [28] of 10 mg/kg. The ED50 [29] was 8.3 mg/kg.

From ChEMBL document CHEMBL1132437, “Synthesis and antimicrobial activity of 4H-4-oxoquinolizine derivatives: consequences of structural modification at the C-8 position” (1999)
